Experimental data from ChEMBL document CHEMBL1123617, “Antipsychotic activity of substituted gamma-carbolines” (J Med Chem, 1987).

How the values were obtained:
[1] = test system: Rattus norvegicus; experiment: Potential antipsychotic activity was assessed by measuring the ability to block the conditioned avoidance response(CAR) in rats on oral administration; value may range from 11 to 81; format: functional
Method in brief: (§1)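 Each session had 60 trials, with a control session before every drug run. Trials with no avoidance response (avoidance block) were summed over rats at each dose and expressed as a percentage of total trials. Control avoidance was set at 100%. The dose giving 50% block (AB50) was fitted by least squares.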

[2] = target: T1, Serotonin 2 (5-HT2) receptor (Rattus norvegicus, UniProt P30994+P08909+P14842); experiment: In vitro 5-hydroxytryptamine 2 receptor affinity by using [3H]spiperone as the radioligand in rat cortical tissue; value may range from 165 to 263
[3] = target: T1, Serotonin 2 (5-HT2) receptor; experiment: In vitro 5-hydroxytryptamine 2 receptor affinity by using [3H]spiperone as the radioligand in rat cortical tissue.; value may range from 76 to 299
[4] = test system: Mus musculus; experiment: Ability to inhibit apomorphine (APO) induced climbing behavior in mice by intraperitoneal administration of compound; value may range from 1 to 13; format: functional; conditions: ip
Method in brief: (§2)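 Male CF-1 mice (20–25 g), acclimated at least 3 days, were given compound ip in 0.25% Tween 80 at 1, 10, 30 and 60 mg/kg (six mice per dose), alongside a concurrent vehicle group. Apomorphine 1 mg/kg sc was given 30 min later. Scoring at 5 min: stereotypy (sniffing-licking-gnawing) 0/1; climbing 0–2.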

[5] = target: T2, D(2) dopamine receptor (Rattus norvegicus, UniProt P61169); experiment: In vitro Dopamine receptor D2 affinity by using [3H]spiperone as the radioligand in rat limbic system at 1 uM concentration of compound; value may range from 84 to 130; format: tissue-based
T2 sequence (P61169 whole entry): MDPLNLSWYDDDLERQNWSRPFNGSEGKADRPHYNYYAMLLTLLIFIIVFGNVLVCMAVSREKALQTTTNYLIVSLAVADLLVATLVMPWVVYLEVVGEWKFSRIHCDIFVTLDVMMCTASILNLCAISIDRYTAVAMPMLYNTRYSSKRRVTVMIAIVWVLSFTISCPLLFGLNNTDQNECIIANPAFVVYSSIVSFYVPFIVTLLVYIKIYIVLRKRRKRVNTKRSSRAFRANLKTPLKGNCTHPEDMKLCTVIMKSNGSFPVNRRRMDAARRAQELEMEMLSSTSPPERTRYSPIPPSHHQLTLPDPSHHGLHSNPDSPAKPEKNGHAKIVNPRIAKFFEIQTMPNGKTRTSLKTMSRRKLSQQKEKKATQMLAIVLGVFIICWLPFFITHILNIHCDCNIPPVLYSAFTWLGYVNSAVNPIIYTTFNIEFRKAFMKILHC

[6] = test system: Rattus norvegicus; experiment: Potential antipsychotic activity was assessed by measuring the ability to block the conditioned avoidance response(CAR) in rats on oral administration; value may range from 10 to 31; format: functional; method in brief: as §1
[7] = test system: Mus musculus; experiment: Ability to inhibit apomorphine (APO) induced stereotyped behavior in mice by intraperitoneal administration of compound; value may range from 7 to 18; format: functional; conditions: ip; method in brief: as §2
[8] = target: T2, D(2) dopamine receptor; experiment: In vitro Dopamine receptor D2 affinity by using [3H]spiperone as the radioligand in rat limbic system at 1 uM concentration of compound; value may range from 238 to 401; format: tissue-based
[9] = target: T2, D(2) dopamine receptor; experiment: In vitro Dopamine receptor D2 affinity by using [3H]spiperone as the radioligand in rat limbic system at 1 uM concentration of compound; value may range from 20 to 130; format: tissue-based
[10] = test system: Rattus norvegicus; experiment: Potential antipsychotic activity was assessed by measuring the ability to block the conditioned avoidance response(CAR) in rats on oral administration; format: functional
[11] = test system: Mus musculus; experiment: Ability to inhibit apomorphine (APO) induced climbing behavior in mice by intraperitoneal administration of compound.; value may range from 1 to 23; format: functional; conditions: ip
[12] = test system: Mus musculus; experiment: Ability to inhibit apomorphine (APO) induced stereotyped behavior in mice by intraperitoneal administration of compound; value may range from 22 to 31; format: functional; conditions: ip
[13] = target: T2, D(2) dopamine receptor; experiment: (§3) In vitro Dopamine receptor D2 affinity by using [3H]spiperone as the radioligand in rat limbic system at 1 uM concentration of compound; format: tissue-based
[14] = test system: Rattus norvegicus; experiment: Potential antipsychotic activity was assessed by measuring the ability to block the conditioned avoidance response(CAR) in rats on oral administration.; format: functional
[15] = target: T2, D(2) dopamine receptor; experiment: In vitro Dopamine receptor D2 affinity by using [3H]spiperone as the radioligand in rat limbic system at 1 uM concentration of compound; value may range from 39 to 78; format: tissue-based
[16] = target: T2, D(2) dopamine receptor; experiment: In vitro Dopamine receptor D2 affinity by using [3H]spiperone as the radioligand in rat limbic system at 1 uM concentration of compound; value may range from 3 to 10; format: tissue-based
[17] = test system: Rattus norvegicus; experiment: Potential antipsychotic activity was assessed by measuring the ability to block the conditioned avoidance response(CAR) in rats on oral administration; value may range from 8 to 35; format: functional; method in brief: as §1
[18] = target: T1, Serotonin 2 (5-HT2) receptor; experiment: In vitro 5-hydroxytryptamine 2 receptor affinity by using [3H]spiperone as the radioligand in rat cortical tissue; value may range from 6 to 75
[19] = target: T2, D(2) dopamine receptor; experiment: In vitro Dopamine receptor D2 affinity by using [3H]spiperone as the radioligand in rat limbic system at 1 uM concentration of compound; value may range from 72 to 141; format: tissue-based
[20] = test system: Rattus norvegicus; experiment: Potential antipsychotic activity was assessed by measuring the ability to block the conditioned avoidance response(CAR) in rats on oral administration; indicates insignificant activity; format: functional
[21] = test system: Rattus norvegicus; experiment: Potential antipsychotic activity was assessed by measuring the ability to block the conditioned avoidance response(CAR) in rats on oral administration; insigniificant activity, ip in shelf jump tset; format: functional
[22] = species: Mus musculus; experiment: animal or person; conditions: ip
[23] = species: Mus musculus; experiment: animal or person; conditions: ip; remark: listed apart in the source
[24] = target: D(2) dopamine receptor (Rattus norvegicus) (UniProt P61169); experiment: as §3; format: tissue-based
Chain of D(2) dopamine receptor (Rattus norvegicus) (P61169 whole entry): as above

[25] = target: T2, D(2) dopamine receptor; experiment: In vitro Dopamine receptor D2 affinity by using [3H]spiperone as the radioligand in rat limbic system at 1 uM concentration of compound; value may range from 14 to 22; format: tissue-based

## Cl.Fc1ccc2[nH]c3c(c2c1)CN(CCc1ccncc1)CC3 [CARVOTROLINE HYDROCHLORIDE]
[1]
  AB50: 23 mg/kg
[2]
  Ki: 0.211 µM

## Cl.Fc1ccc2[nH]c3c(c2c1)CN(CCCc1cccnc1)CC3 [GEVOTROLINE HYDROCHLORIDE]
[3]
  Ki: 0.136 µM
[4]
  ED50: 4 mg/kg
[5]
  Ki: 0.104 µM
[6]
  AB50: 14 mg/kg
[7]
  ED50: 11 mg/kg

## c1ccc2nc(CCN3CCc4[nH]c5ccccc5c4C3)ccc2c1
[8]
  Ki: 0.331 µM

## c1cnc(N2CCN(CCCN3CCc4[nH]c5ccccc5c4C3)CC2)nc1
[9]
  Ki: 0.06 µM

## CN1CCN(C2=Nc3cc(Cl)ccc3Nc3ccccc32)CC1 [CLOZAPINE]
[10]
  AB50: 11 mg/kg
[11]
  ED50: 5 mg/kg
[12]
  ED50: 26 mg/kg

## Cl.Fc1ccc2[nH]c3c(c2c1)CN(CCc1cnccn1)CC3
[13]
  Ki: 0.063 µM
[14]
  AB50: >40 mg/kg

## Cl.Clc1ccc2[nH]c3c(c2c1)CN(CCCN1CCN(c2ncccn2)CC1)CC3
[14]
  AB50: >40 mg/kg
[15]
  Ki: 0.055 µM

## Cl.Fc1ccc(-n2c3c(c4cc(F)ccc42)CN(CCc2cnccn2)CC3)cc1
[16]
  Ki: 0.005 µM
[17]
  AB50: 16 mg/kg
[18]
  Ki: 0.023 µM

## Cl.Clc1ccc2[nH]c3c(c2c1)CN(CCc1ccccn1)CC3
[19]
  Ki: 0.103 µM
[20]
  AB50: >40 mg/kg

## CC1CN(CCCN2CCc3[nH]c4ccc(Cl)cc4c3C2)CC(C)N1.Cl (configuration not stated)
[21]
  AB50: >40 mg/kg

## O=C(CCCN1CCC(O)(c2ccc(Cl)cc2)CC1)c1ccc(F)cc1 [HALOPERIDOL]
[22]
  ED50: 0.1 mg/kg
[14]
  AB50: 0.2 mg/kg
[23]
  ED50: 0.1 mg/kg

## c1ccc(CCN2CCc3[nH]c4ccccc4c3C2)nc1
[24]
  inhibition: 33%

## Fc1ccc(C(CCCN2CCc3[nH]c4ccc(F)cc4c3C2)c2ccc(F)cc2)cc1
[25]
  Ki: 0.018 µM
